These results are taken from ChEMBL document CHEMBL4316598, “Synthesis, antiproliferative and apoptosis induction potential activities of novel bis(indolyl)hydrazide-hydrazone derivatives” (Bioorg Med Chem, 2019).

The subject of one series is SCC-25. Briefly: Cytotoxicity against human SCC25 cells assessed as reduction in cell viability after 4 hrs by MTT assay. In kind it is functional, cell-based.
A further series concerns Detroit 562. Put plainly: Cytotoxicity against human Detroit 562 cells assessed as reduction in cell viability after 4 hrs by MTT assay. The class given is functional, cell-based. Background: Tetrazolium dyes change colour on reduction, which living cells bring about.
Series [1] in a line: Cytotoxicity against HEK293 cells assessed as cell viability at 200 uM after 4 hrs by MTT assay relative to control. The class given is cell-based. The following applies: human, read-out: Activity. In outline: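 MTT: 10,000–20,000 cells/well attached for 16 h, then washed twice with serum-free RPMI. Treated with 1–200 µM for 4 h, 3 parallel runs per concentration. MTT added for 2 h; medium partly removed and isopropanol added. A590 read. Viability = (A treated − A doxorubicin)/(A medium − A doxorubicin)×100. Mean of three experiments, triplicate wells each.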

For series [2], the system named is MCF7. Briefly: Induction of apoptosis in human MCF7 cells assessed as necrotic cells at 1 uM after 8 hrs by annexin-V FITC/propidium iodide staining based flow cytometric analysis relative to control. The class given is functional. In outline: (§1)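 Cells were grown in DMEM with 10% heat-inactivated FBS at 37 °C and 5% CO₂, then plated at 500,000 cells/well in 24-well plates. They were treated from a DMSO stock (DMSO ≤0.1%) for 8, 12 or 16 h. After a PBS wash, cells were resuspended in binding buffer (10 mM HEPES pH 7.4, 2.5 mM CaCl₂, 140 mM NaCl, 0.1% BSA), stained 40 min with FITC-annexin V, then with PI, and run on the flow cytometer immediately. Values are the mean of three independent experiments.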
(In general: Flow cytometry measures light scatter and fluorescence of single cells or particles in a stream.)

Series [3] has as its system MCF7. Put plainly: Induction of apoptosis in human MCF7 cells assessed as necrotic cells at 1 uM after 16 hrs by annexin-V FITC/propidium iodide staining based flow cytometric analysis relative to control. The class given is functional. In outline:
as §1

In series [4] the test system is MCF7. Briefly: Induction of apoptosis in human MCF7 cells assessed as viable cells at 1 uM after 16 hrs by annexin-V FITC/propidium iodide staining based flow cytometric analysis relative to control. The class given is functional. Conditions: MCF7, 16 h, read-out: Activity. In outline:
as §1

The test system of series [5] is HeLa. Briefly: Induction of apoptosis in human HeLa cells assessed as viable cells at 1 uM after 16 hrs by annexin-V FITC/propidium iodide staining based flow cytometric analysis relative to control. In kind it is functional. The following applies: read-out: Activity. Summed up: as §1
The test system of series [6] is MCF7. Put plainly: Induction of cell cycle arrest in human MCF7 cells at 1 uM after 16 hrs by propidium iodide/RNase A staining based FACS analysis. In kind it is functional. Summed up:
(§2)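 Cells were seeded at 1 million cells/mL in 24-well plates and grown to 70% confluence. They were exposed at 1 µM for 16 h, washed in cold PBS, fixed in absolute ethanol and stored at −20 °C. Staining was with RNase A (20 µg/mL final) and PI (50 µg/mL final) for 30 min at 37 °C in the dark. Results are given as the percentage of cells in each cell-cycle phase by FACS.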

In series [7] the test system is HeLa. Briefly: Induction of cell cycle arrest in human HeLa cells at 1 uM after 16 hrs by propidium iodide/RNase A staining based FACS analysis. In kind it is functional. In outline:
as §2

Series [8] has as its system HeLa. Put plainly: Induction of ROS generation in human HeLa cells at 5 uM after 8 hrs by DCFH-DA staining-based fluorescence spectrophotometric analysis relative to control. The class given is functional. In outline: (§3)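 DCFH-DA ROS: HeLa or MCF-7 cells at 2×10^6/well cultured 12 h, treated 4 or 8 h; t-BHP (10 μM) is the positive control. DCFH-DA 10 μM added for 10 min at 37 °C, cells washed twice with PBS. Fluorescence read at ex 485/em 520 nm. For the NAC arm, NAC (5 mM) is added to the medium before treatment.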

The test system of series [9] is HeLa. Briefly: Induction of ROS generation in human HeLa cells at 5 uM after 4 to 8 hrs in presence of NAC by DCFH-DA staining-based fluorescence spectrophotometric analysis. The class given is functional, cell-based. In outline:
as §3

Series [10] deals with MCF7. Briefly: Induction of nitric oxide production in human MCF7 cells measured over 8 hrs by Griess reaction based assay. The class given is functional, cell-based. Summed up:
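Cells seeded at 2×10^6 cells/well for 12 h, then exposed to 1, 5 and 10 μM compound for 8 h at 37 °C. Culture supernatant mixed with Griess reagent (0.002% N-1-naphthyl-ethylenediamine dihydrochloride, 0.5% sulfanilic acid, 14% glacial acetic acid). Nitrite read by absorbance at 550 nm and compared with vehicle group.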
In general terms: The Griess reaction detects nitrite, a stable product of nitric oxide.

The target in series [11] is Tyrosine-protein kinase ABL1 (Homo sapiens) (UniProt P00519). Briefly: Inhibition of ABL phosphorylation (unknown origin) at 50 uM after 5 to 60 mins by bioluminescence assay. Summed up:
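Kinase activity measured with compound at 1, 5, 10 and 50 μM, using a Kinase Reaction Rate Kit. Phosphorylation was followed by bioluminescent monitoring of ATP consumption, with light read at 5 min and 1 h. Staurosporine served as positive control. Data given as % kinase inhibition (% of control activity), from two separate experiments.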

Series [12] relates to HeLa. Put plainly: Effect on mitochondrial membrane potential in human HeLa cells assessed as shift change at 5 uM after 1 hrs by Rhodamine 123 dye-based fluorescence assay. In kind it is functional, cell-based. In outline:
(§4)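 Mitochondrial potential: HeLa or MCF-7 cells treated with 5 µM (final) for 1, 2, 4 and 8 h. Rhodamine 123 added, cells incubated 30 min at 37 °C, washed with PBS, and analysed by flow cytometry. Fluorescence histogram shift is compared with control.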

The subject of series [13] is MCF7. Briefly: Effect on mitochondrial membrane potential in human MCF7 cells assessed as shift change at 5 uM measured over 4 hrs by Rhodamine 123 dye-based fluorescence assay. In kind it is functional, cell-based. In outline:
as §4

For series [14], the system named is HeLa. Briefly: Induction of caspase-dependent apoptosis in human HeLa cells assessed as activation of caspase-3 at 1 to 3 uM after 24 hrs by Western blot analysis. The class given is functional, cell-based. Summed up:
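Cleaved caspase-3 immunoblot. Cells were exposed at 1, 3 and 5 µM for 24 h at 37 °C, with paclitaxel 3 µM as positive control. Lysis was in ice-cold Triton X-100 buffer, and protein was measured by BCA. Lysates were separated by electrophoresis, transferred to nitrocellulose and blocked in milk. Primary antibody was applied overnight at 4 °C and secondary for 1 h at 28 °C. Detection was by enhanced chemiluminescence.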

Series [15] concerns MCF7. Briefly: Induction of caspase-dependent apoptosis in human MCF7 cells assessed as activation of caspase-6 at 1 to 3 uM after 24 hrs by Western blot analysis. The class given is functional, cell-based. In outline:
(§5)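 Cells were treated at 1, 3 and 5 µM for 24 h at 37 °C. Lysis was in ice-cold Triton X-100 buffer with protease and phosphatase inhibitors; nuclear proteins were extracted separately. Protein was quantified by BCA. Lysates were separated by electrophoresis, transferred to nitrocellulose and blocked in non-fat milk for 1 h. Primary antibody was applied overnight at 4 °C and secondary for 1 h at 28 °C. Detection was by enhanced chemiluminescence.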

Series [16] deals with HeLa. Put plainly: Induction of caspase-dependent apoptosis in human HeLa cells assessed as activation of caspase-8 at 1 to 3 uM after 24 hrs by Western blot analysis. In kind it is functional, cell-based. Summed up:
as §5

In series [17] the test system is HeLa. Briefly: Induction of caspase-dependent apoptosis in human HeLa cells assessed as activation of caspase-9 at 1 to 3 uM after 24 hrs by Western blot analysis. The class given is functional, cell-based. In outline:
as §5

The test system of series [18] is HeLa. Briefly: Induction of apoptosis in human HeLa cells assessed as effect on Mcl-1 long level at 1 to 3 uM after 24 hrs by Western blot analysis. The class given is functional, cell-based. Summed up: as §5

The source made the active and inactive calls. No cut-off for these calls is given here.

Broadly, the IC50 is the midpoint of a concentration-inhibition curve.

Sequence of Tyrosine-protein kinase ABL1 (Homo sapiens) (P00519 whole entry): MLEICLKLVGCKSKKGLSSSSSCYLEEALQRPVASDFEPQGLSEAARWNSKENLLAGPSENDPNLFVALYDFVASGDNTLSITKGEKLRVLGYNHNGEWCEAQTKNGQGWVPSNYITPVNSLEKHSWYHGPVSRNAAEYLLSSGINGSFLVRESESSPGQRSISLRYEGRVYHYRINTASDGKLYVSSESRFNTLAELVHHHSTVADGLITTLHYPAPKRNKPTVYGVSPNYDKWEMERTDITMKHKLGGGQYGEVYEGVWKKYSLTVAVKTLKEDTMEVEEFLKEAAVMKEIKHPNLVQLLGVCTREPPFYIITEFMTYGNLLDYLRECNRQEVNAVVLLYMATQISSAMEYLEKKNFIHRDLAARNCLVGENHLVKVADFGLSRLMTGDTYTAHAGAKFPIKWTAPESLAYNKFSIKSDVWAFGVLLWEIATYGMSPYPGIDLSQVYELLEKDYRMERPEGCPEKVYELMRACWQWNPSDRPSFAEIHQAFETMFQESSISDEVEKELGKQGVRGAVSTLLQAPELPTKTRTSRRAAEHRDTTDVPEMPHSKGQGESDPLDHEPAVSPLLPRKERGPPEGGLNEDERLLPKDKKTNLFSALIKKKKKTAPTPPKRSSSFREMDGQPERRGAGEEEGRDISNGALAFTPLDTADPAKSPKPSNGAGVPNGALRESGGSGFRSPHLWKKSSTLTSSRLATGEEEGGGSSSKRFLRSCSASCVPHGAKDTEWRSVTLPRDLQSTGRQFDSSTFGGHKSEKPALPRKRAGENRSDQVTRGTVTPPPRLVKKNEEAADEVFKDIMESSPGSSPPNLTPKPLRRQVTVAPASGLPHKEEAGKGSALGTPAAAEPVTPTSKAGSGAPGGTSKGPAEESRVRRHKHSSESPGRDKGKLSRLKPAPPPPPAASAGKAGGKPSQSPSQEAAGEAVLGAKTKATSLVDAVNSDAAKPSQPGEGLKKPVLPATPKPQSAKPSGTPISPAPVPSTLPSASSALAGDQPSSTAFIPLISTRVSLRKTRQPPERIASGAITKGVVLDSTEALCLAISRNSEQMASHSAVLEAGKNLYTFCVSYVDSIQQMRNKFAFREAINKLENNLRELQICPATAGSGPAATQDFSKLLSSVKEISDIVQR

Consider `Cn1cc(/C=N\NC(=O)c2cn(C)c3ccc(Br)cc23)c2ccccc21`, for which the Activity result was “Dose-dependent effect” in the series with SCC-25; “Dose-dependent effect” in the series with Detroit 562; 0.33% with MCF7 [2]; 4.71% with MCF7 [3]; 58.9% with HeLa [8]; “Dose-dependent effect” in the series on MCF7 [10]. The IC50 in the series with SCC-25 (SCC-25, 4 h) turned out to be 10.1 µM; with Detroit 562 (Detroit 562, 4 h), 22.7 µM. For the same compound, the viability at 4 h, 200 µM in series [1] is 95%. For the same compound, the viability at 1 µM with MCF7 [4] turned out to be 20.4%; in the series on HeLa [5] it was 14.3%. Besides, the outcome with MCF7 [6], in the series with HeLa [7], in the series on HeLa [9], in the series with HeLa [14], in the series with MCF7 [15] and in the series with HeLa [16] was inactive. Also, the outcome with HeLa [17] and with HeLa [18] was inactive. Further, the inhibition entry in series [11] was “Active”. The result in the series with HeLa [12] and with MCF7 [13] was Active.
